From ChEMBL document CHEMBL1154321, “Benzoxazole piperidines as selective and potent somatostatin receptor subtype 5 antagonists” (Bioorg Med Chem Lett, 2009)
In brackets after ≈: the same amount, converted by molar mass.

Legend:
[1] = biological target: Somatostatin receptor type 5 (Homo sapiens, UniProt P35346); assay: Displacement of SST14 from human recombinant SST5 receptor expressed in CHO cells by radioligand binding assay; format: cell-based
Method in brief: (§1)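 Membranes prepared by sonication from cells expressing the SST receptor subtype, incubated with radiolabeled 11-Tyr SST-14 tracer and test compound at varying concentrations; non-labeled SST-14 defined non-specific binding. Incubation stopped by glass-fiber filtration, bound radioactivity counted; IC50 for half-maximal binding inhibition estimated and Ki derived.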

[2] = biological target: Somatostatin receptor type 2 (Homo sapiens, UniProt P30874); assay: Displacement of SST14 from human recombinant SST2 receptor; method in brief: as §1
Somatostatin receptor type 2, sequence (P30874 whole entry): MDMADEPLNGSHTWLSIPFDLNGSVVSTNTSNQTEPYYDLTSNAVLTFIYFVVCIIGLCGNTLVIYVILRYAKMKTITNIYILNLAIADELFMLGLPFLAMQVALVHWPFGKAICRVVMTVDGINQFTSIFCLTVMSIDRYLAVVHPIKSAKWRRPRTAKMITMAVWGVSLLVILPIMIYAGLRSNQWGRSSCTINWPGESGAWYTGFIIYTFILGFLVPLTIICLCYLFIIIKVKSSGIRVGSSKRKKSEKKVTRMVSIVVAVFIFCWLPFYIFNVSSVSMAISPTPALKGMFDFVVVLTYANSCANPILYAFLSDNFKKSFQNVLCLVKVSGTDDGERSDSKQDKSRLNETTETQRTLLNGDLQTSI

[3] = biological target: Somatostatin receptor type 3 (Homo sapiens, UniProt P32745); assay: Displacement of SST14 from human recombinant SST3 receptor; method in brief: as §1
Somatostatin receptor type 3, sequence (P32745 whole entry): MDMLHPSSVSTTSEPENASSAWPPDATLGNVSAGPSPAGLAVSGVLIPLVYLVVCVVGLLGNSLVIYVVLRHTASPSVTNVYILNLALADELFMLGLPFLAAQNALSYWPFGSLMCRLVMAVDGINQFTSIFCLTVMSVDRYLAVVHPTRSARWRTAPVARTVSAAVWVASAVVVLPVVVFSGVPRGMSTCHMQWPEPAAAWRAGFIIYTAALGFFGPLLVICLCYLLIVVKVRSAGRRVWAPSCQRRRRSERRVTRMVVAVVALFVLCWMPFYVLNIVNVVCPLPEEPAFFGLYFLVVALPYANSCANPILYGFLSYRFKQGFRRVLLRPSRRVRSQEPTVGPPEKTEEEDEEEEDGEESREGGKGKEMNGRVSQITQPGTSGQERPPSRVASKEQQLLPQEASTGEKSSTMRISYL

[4] = biological target: Somatostatin receptor type 4 (Homo sapiens, UniProt P31391); assay: Displacement of SST14 from human recombinant SST4 receptor; method in brief: as §1
Somatostatin receptor type 4, sequence (P31391 whole entry): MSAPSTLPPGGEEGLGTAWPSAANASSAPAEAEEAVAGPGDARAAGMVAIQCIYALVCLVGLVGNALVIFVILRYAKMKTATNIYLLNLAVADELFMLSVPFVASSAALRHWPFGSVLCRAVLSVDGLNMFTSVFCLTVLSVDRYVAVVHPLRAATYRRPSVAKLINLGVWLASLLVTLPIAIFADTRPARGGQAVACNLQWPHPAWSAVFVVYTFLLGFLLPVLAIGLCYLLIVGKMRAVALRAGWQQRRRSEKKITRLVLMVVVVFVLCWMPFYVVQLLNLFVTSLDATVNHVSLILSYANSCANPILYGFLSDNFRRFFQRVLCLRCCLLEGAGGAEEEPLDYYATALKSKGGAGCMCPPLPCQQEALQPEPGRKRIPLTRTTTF

Histamine H1 receptor = Histamine H1 receptor (Homo sapiens, UniProt P35367); assay: Binding affinity to human histamine H1 receptor
Histamine H1 receptor, sequence (P35367 whole entry): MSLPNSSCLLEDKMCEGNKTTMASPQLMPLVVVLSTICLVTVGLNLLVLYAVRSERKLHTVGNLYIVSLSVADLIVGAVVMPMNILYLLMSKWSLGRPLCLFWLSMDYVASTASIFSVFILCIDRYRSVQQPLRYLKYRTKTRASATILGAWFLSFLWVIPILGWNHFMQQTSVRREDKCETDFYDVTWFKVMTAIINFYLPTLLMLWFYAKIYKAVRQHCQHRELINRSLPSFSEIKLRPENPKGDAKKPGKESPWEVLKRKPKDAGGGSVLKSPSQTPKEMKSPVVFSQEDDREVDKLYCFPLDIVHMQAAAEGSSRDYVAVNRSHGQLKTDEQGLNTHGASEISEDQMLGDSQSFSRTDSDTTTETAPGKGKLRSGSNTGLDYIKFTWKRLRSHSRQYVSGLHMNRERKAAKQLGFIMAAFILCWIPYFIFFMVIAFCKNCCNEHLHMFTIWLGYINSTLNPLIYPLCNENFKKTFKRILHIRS

Homo sapiens = species on record: Homo sapiens; assay: Selectivity ratio of Ki for human histamine H1 receptor to Ki for human SST5 receptor
[5] = Solubility in phosphate buffer at pH 6.5 by lyophilization solubility assay; format: physicochemical
Method in brief: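 Lyophilized DMSO stock solutions redissolved in 50 mM phosphate buffer, pH 6.5; solubility read spectrophotometrically.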

[6] = sPermeability by PAMPA; format: ADME; settings: read-out: permeability
Method in brief: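 Parallel artificial membrane permeation; Pe categorized as low (<0.1), medium (0.1–1.0) or high (>1.0).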

[7] = Octanol-TAPSO partition coefficient, log D at pH 7.4 by spectrophotometry; format: physicochemical; settings: octanol/TAPSO buffer
Method in brief: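 Spectrophotometric log D in 1-octanol/50 mM TAPSO buffer, pH 7.4, containing 5% (v/v) DMSO.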

[8] = Dissociation constant, pKa by spectrophotometry; format: physicochemical
[9] = Clearance in Wistar rat administered as single dose; format: ADME, organism-based; settings: in vivo
[10] = Volume of distribution at steady state in Wistar rat administered as single dose; format: ADME, organism-based; settings: in vivo, read-out: Vdss
[11] = Terminal half-life in Wistar rat administered as single dose; format: ADME, organism-based; settings: in vivo, read-out: beta t1/2 (converted)
[12] = Oral bioavailability in Wistar rat administered as single dose; format: ADME, organism-based; settings: in vivo

Somatostatin receptor type 5, sequence (P35346 whole entry): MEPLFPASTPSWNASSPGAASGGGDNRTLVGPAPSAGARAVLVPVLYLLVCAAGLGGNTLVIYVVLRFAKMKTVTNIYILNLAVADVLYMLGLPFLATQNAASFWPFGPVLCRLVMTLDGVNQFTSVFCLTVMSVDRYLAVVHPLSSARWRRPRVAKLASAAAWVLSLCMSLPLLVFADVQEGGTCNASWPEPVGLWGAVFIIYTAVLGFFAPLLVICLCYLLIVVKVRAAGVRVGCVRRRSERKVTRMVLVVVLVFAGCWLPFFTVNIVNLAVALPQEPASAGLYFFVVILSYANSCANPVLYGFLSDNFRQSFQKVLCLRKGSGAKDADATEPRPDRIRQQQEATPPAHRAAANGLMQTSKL

| Structure (SMILES) | Ki [1] [µM] | Ki [2] [µM] | Ki [3] [µM] | Ki [4] [µM] | Ki (Histamine H1 receptor) [µM] | Ratio Ki (Homo sapiens) | solubility [5] [µg/mL] | Papp [6] [×10⁻⁶ cm/s] | logD [7] | pKa [8] | clearance [9] [mL/min/kg] | Vd [10] [L/kg] | half-life [11] [h] | bioavailability [12] [%] |
| --- | --- | --- | --- | --- | --- | --- | --- | --- | --- | --- | --- | --- | --- | --- |
| CCOc1cc(CN2CCC(Nc3nc4ccccc4o3)CC2)ccc1C(F)(F)F | 0.524 | > 10 | > 10 | > 10 |  |  |  |  |  |  |  |  |  |  |
| CCOc1cc(CN2CCC(Nc3nc4ccccc4s3)CC2)ccc1OC | 0.33 | > 10 | > 10 | > 10 |  |  |  |  |  |  |  |  |  |  |
| CCOc1cc(CN2CCC(Nc3nc4ncccc4o3)CC2)ccc1OC | > 1 | > 10 | > 10 | > 10 |  |  |  |  |  |  |  |  |  |  |
| CCOc1cc(CN2CCC(Nc3nc4ccccc4o3)CC2)ccc1O |  | > 10 | > 10 | > 10 |  |  |  |  |  |  |  |  |  |  |
| CCOc1cc(CN2CCC(Nc3nc4ccncc4o3)CC2)ccc1OC | 0.72 | > 10 | > 10 | > 10 |  |  |  |  |  |  |  |  |  |  |
| CCOc1cc(CN2CCC(Nc3nc4cc(NS(=O)(=O)c5ccccc5)ccc4o3)CC2)ccc1OC | 0.205 | > 10 | > 10 | > 10 | 0.199 | 1 | 145 (≈ 270 µM) | 2.2 | 1.93 | 7.72 |  |  |  |  |
| COc1ccc(CCN2CCC(Nc3nc4ccccc4n3Cc3ccc(F)cc3)CC2)cc1 [ASTEMIZOLE] |  | > 10 | > 10 | > 10 |  |  |  |  |  |  |  |  |  |  |
| CC(C)Oc1cc(CN2CCC(Nc3nc4ccccc4o3)CC2)cc(OC(C)C)c1 | 0.031 | > 10 | > 10 | > 10 |  |  |  |  |  |  |  |  |  |  |
| CCOc1cc(CN2CCC(Nc3nc4ccccc4o3)CC2)c(F)cc1OCCO | > 1 | > 10 | > 10 | > 10 |  |  |  |  |  |  |  |  |  |  |
| CCOc1cc(CN2CCC(Nc3nc4ccc(Cl)cc4s3)CC2)ccc1OC | 0.361 | > 10 | > 10 | > 10 |  |  |  |  |  |  |  |  |  |  |
| CCOc1cc(CN2CCC(Nc3nc4cccnc4s3)CC2)ccc1OC | 0.309 | > 10 | > 10 | > 10 |  |  |  |  |  |  |  |  |  |  |
| CCOc1cc(CN2CCC(Nc3nc4cc(OC(F)(F)F)ccc4o3)CC2)ccc1OC | 0.354 | > 10 | > 10 | > 10 |  |  |  |  |  |  |  |  |  |  |
| CCOc1cc(CN2CCC(Nc3nc4ccccc4o3)CC2)ccc1F |  | > 10 | > 10 | > 10 | 0.826 | 4.3 | > 452 | 4.33 | 3.63 | 7.79 |  |  |  |  |
| CCOc1cc(CN2CCC(Nc3nc4cc(NC(C)=O)ccc4o3)CC2)ccc1OC | 0.357 | > 10 | > 10 | > 10 |  |  |  |  |  |  |  |  |  |  |
| CCOc1cc(CN2CCC(Nc3nc4cc(S(=O)(=O)CC)ccc4o3)CC2)cc(OC2CCOCC2)c1 | 0.055 | > 10 | > 10 | > 10 | 38.4 | 698 | 183 (≈ 337 µM) | 1.75 | 3.13 | 7.55 |  |  |  |  |
| CCOc1cc(CN2CCC(Nc3nc4cc(S(=O)(=O)N(C)C)ccc4o3)CC2)cc(OCC)c1-n1cccc1 | 0.052 | > 10 | > 10 | > 10 | 5 | 96 | 22 (≈ 38.8 µM) | 1.31 | 2.89 |  |  |  |  |  |
| COc1ccc(CN2CCC(Nc3nc4ccccc4o3)CC2)cc1OCC(C)C |  | > 10 | > 10 | > 10 |  |  |  |  |  |  |  |  |  |  |
| COc1ccc(CN2CCC(Nc3nc4ccccc4o3)CC2)cc1OCCF | 0.487 | > 10 | > 10 | > 10 |  |  |  |  |  |  |  |  |  |  |
| CCOc1cc(CN2CCC(Nc3nc4ccccc4o3)CC2)c(F)c(OCC)c1 | > 1 | > 10 | > 10 | > 10 |  |  |  |  |  |  |  |  |  |  |
| CCOc1cc(CN2CCC(Nc3nc4ccccc4o3)CC2)cc(OCC)c1F | 0.178 | > 10 | > 10 | > 10 |  |  |  |  |  |  |  |  |  |  |
| CCOc1cc(CN2CCC(Nc3nc4ccc(Cl)cc4o3)CC2)ccc1Cl | 0.239 | > 10 | > 10 | > 10 |  |  | 44 (≈ 105 µM) | 4.81 |  |  | 37 | 4.6 | 2.6 | 33 |
| COc1ccc(CN2CCC(Nc3nc4ccccc4o3)CC2)cc1OC | 0.472 | > 10 | > 10 | > 10 |  |  |  |  |  |  |  |  |  |  |
| COc1ccc(CN2CCC(Nc3nc4ccccc4o3)CC2)cc1OC1CCCC1 |  | > 10 | > 10 | > 10 |  |  |  |  |  |  |  |  |  |  |
